# Screening data: PubChem BioAssay, Broad Institute
# Mot1-301 SUMO: SUMOylation pathway inhibition by Mot1-301 growth rescue; growth rescue, % at 18.8 µM; S. cerevisiae Mot1-301 growth rescue, ATP luminescence, 38.5C; percent above DMSO median, 100 means doubled; AID 2716; 1% of 320,000 active;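 active = every valid replicate shows activation above 250% relative to neutral control wells; inactive = the rest, any valid replicate at or below 250%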;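 also: OY570 slx delta 5 strain wells were the positive control but not used for scaling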
# C2C12 statin: suppression of simvastatin myotoxicity | C2C12 myotubes + simvastatin, ATP luminescence, 48 h; scaled: DMSO 0, geranylgeraniol control 100 | rescue of ATP level, % at 7.49 µM | 0.78% of 330,000 active;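 active = mean ATP rescue above about 67%, or every replicate alone reaching that limit, limit read from the data, passing the limit was not always enough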;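 also: myotubes were challenged with 10 µM simvastatin during compound exposure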
# Cneo AK release: causes C. neoformans cell lysis | AID 651654 | lysis activity, % at 15 µM | 0.2% of 360,000 active | adenylate kinase release luminescence, 4 h; normalised: neutral wells 0, clomiphene wells 100;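 active = mean lysis activity across replicates of at least 80%, whatever share of replicates individually reach that level; inactive = mean lysis activity below 80%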
#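 Material: C. neoformans cells | Amount: Yeast cell density of 5 × 10^6 cells/mL | Medium: Fresh YPD growth medium | Dosing: Single dose | Times: Static 4 h at 37 °C with compound, 1 h detection | Detection: AK luminescence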
# Yeast Mot1 SUMO: inhibits SUMO pathway, affecting Mot1-301 yeast growth. 2,300 tested, under 10 active. AID 493004. growth activity, percent, % at 42 µM. S. cerevisiae Mot1-301 galactose growth, ATP luminescence, 24 h; -100 = growth of slx-deleted rescue strain. shares compounds with Mot1-301 SUMO;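 active = Signal drops as the depositor expects, and the fitted half-maximal dose is no more than ten times the top valid tested dose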;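 also: more negative values mean stronger growth rescue toward the control strain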
# Numbers without * were called inactive; . = no result shown; + = active, no number. The list is not random: actives were taken first. Their share in the collection is about 1.5%.
SMILES,Mot1-301 SUMO,C2C12 statin,Cneo AK release,Yeast Mot1 SUMO
O=C(OCc1nnc(-c2ccccc2)o1)c1ccc([N+](=O)[O-])o1,743*,21,.,-1
C[C@H]1CN([C@@H](C)CO)C(=O)c2cc(C3=CCCCC3)cnc2O[C@@H]1CN(C)C(=O)Cc1ccncc1,.,-3,.,.
C[C@@H]1CN([C@H](C)CO)C(=O)Cc2cc(NC(=O)Cc3ccccc3)ccc2O[C@@H]1CN(C)Cc1ccc(Oc2ccccc2)cc1,.,-47,1,.
CC(=O)Nc1ccc(Oc2nc(-c3ccccn3)nc3ccccc23)cc1,-5,.,.,.
O=C(C[C@H]1CC[C@@H](NS(=O)(=O)c2ccc(F)cc2)[C@H](CO)O1)NCc1ccncn1,.,-3,-4,.
O=C(C[C@@H]1C[C@@H]2c3cc(NC(=O)Nc4ccc(C(F)(F)F)cc4)ccc3O[C@@H]2[C@H](CO)O1)NCCc1ccccc1,.,-1,-11,.
CCC(=O)N1c2ccc(S(=O)(=O)N3CCN(c4ccc([N+](=O)[O-])cc4)CC3)cc2CC1C (configuration not stated),456*,-22,1,-1
CCCN1C[C@@H](C)[C@@H](OC)CN(C)C(=O)c2cc(NC(=O)COC)ccc2OC[C@H]1C,.,11,-2,.
CCC(=O)Nc1ccc2c(c1)C(=O)N(C)C[C@@H](OC)[C@@H](C)CN(Cc1ccccn1)[C@H](C)CO2,.,-23,-1,.
O=C(CCSc1ccccc1)NNC(=O)c1ccccc1F,517*,-2,.,0
COC(=O)c1ccc2[nH]c(C3(O)CCCCC3)c(C)c2c1,104,-5,-10,.
CC(C)N(C(=S)Nc1cccc(S(=O)(=O)N(C)C)c1)c1ccccc1,454*,-48,0,1
O=C(CCc1ccccc1)NNC(=S)Nc1ccc(F)cc1,377*,-12,-1,-1
O=C(C[C@@H]1CC[C@H]2[C@@H](COC[C@@H](O)CN2Cc2ccc(Cl)cc2)O1)NCCc1ccccc1,.,27,-2,.
CCC(C)c1ccc(NC(=O)c2cccnc2)cc1 (configuration not stated),-9,1,-3,.
CO[C@H]1CN(C)C(=O)c2ccc(NC(=O)c3ccc(F)cc3)cc2OC[C@H](C)N(C(=O)CN(C)C)C[C@H]1C,.,-9,.,.
O=C(CCN1CCCCC1)N[C@@H]1CC[C@H](CCn2cc(-c3ccccc3)nn2)O[C@H]1CO,.,15,50,.
C[C@H](CO)N1C[C@H](C)[C@@H](CN(C)CC2CCCC2)Oc2cc(C3=CCCCC3)ccc2S1(=O)=O,.,-49,10,.
CCCSc1nnc(NC(=O)CSc2sc3c(O)cc(=O)[nH]c3c2C#N)s1,754*,-23,-1,0
COc1ccc(S(=O)(=O)Nc2ccc3c(c2)C(=O)N([C@@H](C)CO)C[C@@H](C)[C@H](CN(C)C(=O)CCCN(C)C)OCCCC[C@@H](C)O3)cc1,.,4,-1,.
Cc1noc(C)c1S(=O)(=O)Nc1ccc2c(c1)C(=O)N([C@@H](C)CO)C[C@H](C)[C@H](CN(C)S(=O)(=O)c1ccccc1)OCCCC[C@H](C)O2,.,.,-4,.
NC1=NC(=Nc2ccc(Cl)cc2)c2ccccc21,64,.,0,.
CC(C)NC(=O)N1C[C@@H]2[C@H](c3ccccc31)[C@H](CO)N2Cc1ccccc1,.,-12,-4,.
O=C(NNc1ccccc1)C(CCO)C(=O)NNc1ccccc1,404*,.,.,0
CN1C(=O)C(O)(CC(=O)c2ccccc2O)c2cc(Br)ccc21 (configuration not stated),-9,2,-2,0
SMILES,Mot1-301 SUMO,C2C12 statin,Cneo AK release,Yeast Mot1 SUMO
CCOC(=O)c1oc2c(c1C)C(=O)CCC2,934*,.,-1,0
COc1ccc(C2=NN(C(=S)Nc3ccccc3)C(c3ccccc3)C2)cc1 (configuration not stated),+,.,.,-1
CO[C@@H]1CN(C)C(=O)c2cc(NS(=O)(=O)CC(F)(F)F)ccc2OC[C@@H](C)N(Cc2cccnc2)C[C@@H]1C,.,10,-1,.
CO[C@H]1CN(C)C(=O)c2ccc(NS(=O)(=O)c3cccc(F)c3)cc2OC[C@H](C)NC[C@H]1C,.,-19,1,.
CO[C@H]1CC[C@@H]2CCN(C)C(=O)[C@@H](C)N(C)C(=O)c3cc(C#N)ccc3OC[C@@H]1O2,.,-12,-1,.
CCOC(=O)N1CCN(C(=O)c2ccc(OCC)c(OCC)c2)CC1,-4,0,0,.
O=C(c1cc2ccccc2o1)N1CCCC1,+,.,.,0
C[C@@H]1CCCCO[C@H](CN(C)C(=O)c2ccncc2)[C@H](C)CN([C@H](C)CO)C(=O)c2cc(NC(=O)c3ccccc3)ccc2O1,.,.,1,.
O=C(C[C@H]1C[C@@H]2c3cc(NC(=O)Nc4ccccc4F)ccc3O[C@@H]2[C@H](CO)O1)NCC(F)(F)F,.,2,5,.
CC1(C)CCc2cc(CN3CCN(c4ccccn4)CC3)ccc2O1,725*,-4,5,0
O=C(C[C@@H]1C=C[C@H](NS(=O)(=O)c2ccc(F)cc2)[C@@H](CO)O1)N1CCC(Cc2ccccc2)CC1,.,11,4,.
C[C@@H]1CN([C@H](C)CO)C(=O)c2cc(C3=CCCCC3)cnc2O[C@@H]1CN(C)C(=O)c1cccnc1,.,-1,.,.
O=C(Cc1ccc(Cl)cc1)NC(=S)Nc1ccccc1N1CCOCC1,815*,.,31,0
CC(=O)c1sc(N/N=C\c2ccc(Br)cc2)nc1C,-21,.,.,.
O=C(O)c1cccc(S(=O)(=O)N2CCN(c3ccccn3)CC2)c1,-8,-2,0,.
C[C@@H]1CN([C@@H](C)CO)S(=O)(=O)c2ccc(-c3cccc(C(=O)N(C)C)c3)cc2O[C@H]1CN(C)C(=O)Cc1ccccn1,.,5,-14,.
COc1ccccc1N1CCN(CCCCN2C(=O)C3CCCN3C2=O)CC1 (configuration not stated),.,1,0,.
O=C(CSc1nnc2ccccn12)NNC(=O)c1ccccc1,6,.,.,.
COc1ccc(S(=O)(=O)Nc2cccc3c2O[C@@H](CN(C)C(=O)Nc2ccc4c(c2)OCO4)[C@@H](C)CN([C@@H](C)CO)C3=O)cc1,.,.,-3,.
CC(C)Sc1ccc(C(=O)Nc2ccc(F)cc2F)cn1,537*,.,.,0
C[C@@H]1CN([C@@H](C)CO)C(=O)c2cc(NC(=O)CCCN(C)C)ccc2O[C@@H](C)CCCCO[C@H]1CN(C)Cc1ccc(C(F)(F)F)cc1,.,.,1,.
Cc1nn(C)c(C)c1NS(=O)(=O)c1ccc(Cl)s1,-11,3,0,.
CN(Cc1cccnc1)Cc1cn[nH]c1-c1ccc(-c2ccccc2)cc1,791*,-27,-2,0
CC(C)CCn1c(C(C)O)nc2ccccc21 (configuration not stated),433*,-12,-3,0
CC1CCCCC1N=CC1=C(O)CC(C)(C)CC1=O (configuration not stated),385*,23,1,0
CC(=O)c1c(Nc2cccc(F)c2)oc(C)cc1=O,952*,.,-4,0
